Data set [1] in a line: Therapeutic index, ratio of IC50 for human lymphocytes to EC50 for Human immunodeficiency virus 1 NL4-3. Particulars: read-out: TI; call rule not given here.
The test system of the next data set is MT4. The experiment in a line: Cytotoxicity against human MT4 lymphocytes after 48 hrs by MTT assay. Format: cell-based. Particulars: for pIC50: Homo sapiens, MT4, 48 h, read-out: IC50; for IC50: mt4.
The subject of data set [2] is Human immunodeficiency virus 1. Briefly: Antiviral activity against Human immunodeficiency virus 1 NL4-3 infected in MT4 lymphocytes assessed as p24 antigen level by ELISA. Format: functional, organism-based. As to conditions: for pEC50: Human immunodeficiency virus 1, NL4-3, read-out: EC50. In a few lines:
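HIV-1 NL4-3 variants at MOI 0.01 infect MT-4 cells in a replication screening assay run in 96-well format.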
(ELISA stands for enzyme-linked immunosorbent assay.)

A further data set deals with PC-3. Briefly: Cytotoxicity against human PC3 cells after 48 hrs by MTT assay. Format: functional, cell-based. Particulars: for pIC50: Homo sapiens, PC-3, 48 h, read-out: IC50; for IC50: pc-3. In a few lines:
(§1)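 Cells seeded and allowed to adhere at 37 °C in a CO2 incubator, then exposed for 48 h to 0.0001, 0.0005, 0.001, 0.005, 0.01, 0.05 or 0.1 mmol·L−1 compound. MTT (5%) added for a further 4 h, absorbance read at 570 nm.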
On the technique in general: Formazan colour is commonly taken as a measure of viable cells.

Another data set has as its system BGC-823. Briefly: Cytotoxicity against human BGC823 cells after 48 hrs by MTT assay. Format: functional, cell-based. Particulars: for pIC50: Homo sapiens, BGC-823, 48 h, read-out: IC50; for IC50: bgc-823. In a few lines:
as §1

Data set [3] has as its target T1, Glycogen phosphorylase, muscle form (Oryctolagus cuniculus, UniProt P00489).
T1 sequence (P00489 whole entry): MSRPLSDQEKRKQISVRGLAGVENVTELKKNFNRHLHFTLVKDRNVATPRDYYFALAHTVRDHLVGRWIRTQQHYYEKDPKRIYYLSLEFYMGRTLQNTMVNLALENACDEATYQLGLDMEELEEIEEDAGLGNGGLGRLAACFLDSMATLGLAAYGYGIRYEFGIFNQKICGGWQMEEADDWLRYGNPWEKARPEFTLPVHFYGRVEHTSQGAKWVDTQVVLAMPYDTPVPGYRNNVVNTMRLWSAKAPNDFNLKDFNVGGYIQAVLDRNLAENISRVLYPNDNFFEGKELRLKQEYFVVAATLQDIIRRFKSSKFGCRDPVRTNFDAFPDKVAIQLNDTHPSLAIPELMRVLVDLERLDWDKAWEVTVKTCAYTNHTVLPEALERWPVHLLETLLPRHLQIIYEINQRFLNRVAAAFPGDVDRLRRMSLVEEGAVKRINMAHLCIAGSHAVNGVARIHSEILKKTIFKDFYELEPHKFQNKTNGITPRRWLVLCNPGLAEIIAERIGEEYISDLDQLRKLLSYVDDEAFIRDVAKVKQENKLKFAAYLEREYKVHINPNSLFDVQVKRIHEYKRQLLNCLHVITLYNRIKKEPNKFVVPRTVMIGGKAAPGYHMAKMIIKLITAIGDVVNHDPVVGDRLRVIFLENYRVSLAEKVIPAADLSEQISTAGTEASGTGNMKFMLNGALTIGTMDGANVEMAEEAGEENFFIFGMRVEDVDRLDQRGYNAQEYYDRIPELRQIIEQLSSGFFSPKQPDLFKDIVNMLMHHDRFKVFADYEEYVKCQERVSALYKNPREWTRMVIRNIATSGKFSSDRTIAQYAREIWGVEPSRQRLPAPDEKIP
Briefly: Inhibition of rabbit muscle glycogen phosphorylase a. Particulars: for pIC50: read-out: IC50.

In another data set the test system is A549. The experiment in a line: Cytotoxicity against human A549 cells after 48 hrs by MTT assay. Format: functional, cell-based. Particulars: A549, 48 h. In a few lines:
as §1

A further data set deals with HeLa. The experiment in a line: Cytotoxicity against human HeLa cells after 48 hrs by MTT assay. Format: functional, cell-based. Particulars: for pIC50: Homo sapiens, HeLa, 48 h, read-out: IC50; for IC50: hela. The procedure, abridged: as §1
For a further data set, the system named is MCF7. The experiment in a line: Cytotoxicity against human MCF7 cells after 48 hrs by MTT assay. Format: functional, cell-based. As to conditions: MCF7, 48 h. In a few lines:
as §1

Structures are written as SMILES. pEC50, pIC50: −log10 of the molar value. Counter-ions that a name gives are not always drawn.

For `C=C(C)[C@@H]1CC[C@]2(C(=O)O)CC[C@]3(C)[C@H](CC[C@@H]4[C@@]5(C)CC[C@H](OC(=O)CC(C)(C)C(=O)O)C(C)(C)[C@@H]5CC[C@]43C)[C@@H]12` [BEVIRIMAT], in data set [1], the selectivity ratio turned out to be 185. The pIC50 (usually the negative decadic logarithm of the IC50, by convention in mol/L) with MT4 was 4.82. For the same molecule, the pEC50 (usually the EC50 on a negative log10 scale, so that one unit is a factor of ten) in [2] was 7.09.
`C=C(C)[C@@H]1CC[C@]2(COC(c3ccccc3)(c3ccccc3)c3ccccc3)CC[C@]3(C)[C@H](CC[C@@H]4[C@@](C)(CC(=O)OC)[C@H](C(C)(C)C(=O)OC)CC[C@]43C)[C@@H]12`: the pIC50 is 5.27 in the data set with PC-3; 5.02 with BGC-823; 5.54 in [3]; 3.00 in the data set with A549; 4.77 in the data set on HeLa; 3.43 in the data set with MCF7.
As to `C=C(C)[C@@H]1CC[C@]2(COC(c3ccccc3)(c3ccccc3)c3ccccc3)CC[C@]3(C)[C@H](CC[C@@H]4[C@@]5(C)[C@H](C(=O)OC)[C@H](OC(C)=O)C(C)(C)[C@@H]5CC[C@]43C)[C@@H]12`, the IC50 entry with MT4, with PC-3, in the data set with BGC-823 and in the data set with HeLa was “Not Active” each time. Also, the pIC50 was 4.82 in [3], 3.05 in the data set on A549 and 3.25 with MCF7. The EC50 entry in data set [2] is “Not Active”.
Consider `COc1cccc2c1C(=O)c1c(O)c3c(c(O)c1C2=O)C[C@@](O)(C(=O)CO)C[C@@H]3O[C@H]1C[C@H](N)[C@H](O)[C@H](C)O1` [DOXORUBICIN HYDROCHLORIDE], for which the pIC50 with PC-3 is 6.17; with A549, 6.27; in the data set on MCF7 it was 5.78.
As to `C=C(C)[C@@H]1CC[C@]2(CO)CC[C@]3(C)[C@H](CC[C@@H]4[C@@]5(C)CC[C@H](O)C(C)(C)[C@@H]5CC[C@]43C)[C@@H]12` [BETULIN], in the data set on MT4, the IC50 result is given as “Not Active”. For the same molecule, in [3], the pIC50 is 4.38. Also, in data set [2], the EC50 result is recorded as “Not Active”.
With `C=C(C)[C@@H]1CC[C@]2(COC(c3ccccc3)(c3ccccc3)c3ccccc3)CC[C@]3(C)[C@H](CC[C@@H]4[C@@]5(C)[C@H](C(=O)OC)[C@H](O)C(C)(C)[C@@H]5CC[C@]43C)[C@@H]12`, the IC50 entry in the data set on PC-3 and in the data set with HeLa was “Not Active” throughout. Moreover, the pIC50 in data set [3] was 4.70; in the data set with A549 it was 3.11; in the data set with MCF7 it was 3.40.
Consider `C=C(C)[C@@H]1CC[C@]2(C(=O)O)CC[C@]3(C)[C@H](CC[C@@H]4[C@@]5(C)[C@H](C(=O)OC)[C@H](OC(C)=O)C(C)(C)[C@@H]5CC[C@]43C)[C@@H]12`, for which the IC50 entry in the data set with MT4 is “Not Active”. The pIC50 was 4.97 with PC-3; 5.12 with BGC-823; 4.33 in data set [3]; 6.05 in the data set with A549; 4.25 in the data set with HeLa; 6.48 with MCF7. Moreover, the EC50 result in [2] was “Not Active”.
With `C=C(C)[C@@H]1CC[C@]2(CO)CC[C@]3(C)[C@H](CC[C@@H]4[C@@]5(C)[C@H](C(=O)OC)[C@H](OC(C)=O)C(C)(C)[C@@H]5CC[C@]43C)[C@@H]12`, the IC50 entry (in the data set with MT4; in data set [3]) was “Not Active” in each case. The pIC50 is 4.18 with PC-3, 4.59 with BGC-823, 4.20 with A549 and 3.22 with MCF7. Further, the EC50 result in data set [2] was “Not Active”.
For the molecule `C=C(C)[C@@H]1CC[C@]2(C(=O)O)CC[C@]3(C)[C@H](CC[C@@H]4[C@@]5(C)[C@H](C(=O)O)[C@H](O)C(C)(C)[C@@H]5CC[C@]43C)[C@@H]12` [EPICEANOTHIC ACID], the selectivity ratio in data set [1] stood at 2.49. The pIC50 is 4.41 in the data set with MT4; 4.71 in the data set with PC-3; 5.62 in the data set on BGC-823; 3.71 in [3]; 4.77 in the data set on A549; 4.06 with MCF7. Also, the pEC50 in data set [2] was 4.81.
Turning to `C=C(C)[C@@H]1CC[C@]2(C=O)CC[C@]3(C)[C@H](CC[C@@H]4[C@@]5(C)[C@H](C(=O)OC)[C@H](OC(C)=O)C(C)(C)[C@@H]5CC[C@]43C)[C@@H]12`, the IC50 result in the data set with MT4 is given as “Not Active”. Further, the pIC50 in the data set with PC-3 was 5.07; with BGC-823, 4.90; in data set [3] it was 4.27; in the data set on A549, 3.71; in the data set with HeLa, 3.98; in the data set on MCF7, 4.49. In addition, the EC50 entry in [2] is on record as “Not Active”.
Take `C=C(C)[C@@H]1CC[C@]2(COC(c3ccccc3)(c3ccccc3)c3ccccc3)CC[C@]3(C)[C@H](CC[C@@H]4[C@@](C)(CC(=O)O)[C@H](C(C)(C)C(=O)O)CC[C@]43C)[C@@H]12`: the pIC50 in the data set on PC-3 is 5.17; in data set [3], 6.68; with A549, 3.87; in the data set on MCF7 it was 3.25. For the same molecule, the IC50 entry with BGC-823 and in the data set on HeLa was “Not Active” in each case.

Values taken from ChEMBL document CHEMBL1641550, “Efficient synthesis and biological evaluation of epiceanothic acid and related compounds” (Bioorg Med Chem Lett, 2011).
